From ChEMBL document CHEMBL1131147, “7-Arylidenenaltrexones as selective delta1 opioid receptor antagonists” (J Med Chem, 1998)

Tests used:
[1] = molecular target: Kappa-type opioid receptor (Cavia porcellus) (UniProt P41144); assay: Inhibition of ethylketazocine binding to Opioid receptor kappa 1 of guinea pig ileal longitudinal muscle
Summary of the method: (§1)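 Electrically stimulated smooth muscle: guinea pig ileal longitudinal muscle with morphine or ethylketazocine, mouse vas deferens with DADLE. Antagonist 100 nM incubated 15 min (30 min in footnoted cases) before agonist. IC50 ratio = agonist IC50 with antagonist divided by control IC50 in the same preparation; mean ± SEM, n shown.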

[2] = molecular target: Delta-type opioid receptor (Mus musculus) (UniProt P32300); assay: Inhibition of DADLE binding to Opioid receptor delta 1 of mouse vas deferens; summary of the method: as §1
Chain of Delta-type opioid receptor (Mus musculus) (P32300 whole entry): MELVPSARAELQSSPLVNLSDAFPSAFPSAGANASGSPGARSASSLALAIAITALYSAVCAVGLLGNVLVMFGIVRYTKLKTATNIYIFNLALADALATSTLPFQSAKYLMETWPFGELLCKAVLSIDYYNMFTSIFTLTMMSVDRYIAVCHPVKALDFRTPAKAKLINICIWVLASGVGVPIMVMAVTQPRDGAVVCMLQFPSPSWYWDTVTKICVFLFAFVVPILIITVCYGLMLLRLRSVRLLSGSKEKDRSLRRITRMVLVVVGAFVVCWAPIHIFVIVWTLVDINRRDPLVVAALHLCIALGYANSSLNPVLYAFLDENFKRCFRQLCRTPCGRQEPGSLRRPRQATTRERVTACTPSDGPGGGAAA

[3] = molecular target: Mu-type opioid receptor (Cavia porcellus) (UniProt P97266); assay: Inhibition of morphine binding to Opioid receptor mu 1 of guinea pig ileal longitudinal muscle; summary of the method: as §1
Chain of Mu-type opioid receptor (Cavia porcellus) (P97266 whole entry): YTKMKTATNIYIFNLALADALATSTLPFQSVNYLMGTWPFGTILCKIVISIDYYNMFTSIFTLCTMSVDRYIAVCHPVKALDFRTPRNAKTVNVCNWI

[4] = Relative affinity for delta and kappa receptors
Summary of the method: (§2)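 Selectivity ratio = DADLE IC50 ratio (MVD) divided by morphine or EK IC50 ratio (GPI), with 100 nM antagonist. Where an IC50 ratio was below or near unity, a value of 1 was used.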

[5] = Relative affinity for delta and mu receptors; summary of the method: as §2
[6] = molecular target: Delta-type opioid receptor (Mus musculus) (UniProt P32300); assay: Antagonism of antinociceptive effect of DPDPE against delta 1 opioid receptor in male ICR mice at a sc dose of 16 umol/kg; format: functional, organism-based
Summary of the method: (§3)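 Male ICR mice, tail-flick antinociception. Antagonist given sc at the stated dose (µmol/kg), pretreatment timed so peak antagonism coincides with the agonist's peak antinociceptive response. Agonists: DPDPE (δ1), DSLET (δ2), morphine (µ), U50488 (κ). ED50 ratio = agonist ED50 with sc antagonist divided by control ED50, with 95% confidence limits.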

[7] = molecular target: Delta-type opioid receptor (Mus musculus) (UniProt P32300); assay: Antagonism of antinociceptive effect of DSLET against delta 2 opioid receptor in male ICR mice at a sc dose of 16 umol/kg; format: functional, organism-based; summary of the method: as §3
[8] = molecular target: Kappa-type opioid receptor (Mus musculus) (UniProt P33534); assay: Antagonism of antinociceptive effect of U-50,488 against Opioid receptor kappa 1 in male ICR mice at a sc dose of 16 umol/kg; format: functional, organism-based; summary of the method: as §3
Chain of Kappa-type opioid receptor (Mus musculus) (P33534 whole entry): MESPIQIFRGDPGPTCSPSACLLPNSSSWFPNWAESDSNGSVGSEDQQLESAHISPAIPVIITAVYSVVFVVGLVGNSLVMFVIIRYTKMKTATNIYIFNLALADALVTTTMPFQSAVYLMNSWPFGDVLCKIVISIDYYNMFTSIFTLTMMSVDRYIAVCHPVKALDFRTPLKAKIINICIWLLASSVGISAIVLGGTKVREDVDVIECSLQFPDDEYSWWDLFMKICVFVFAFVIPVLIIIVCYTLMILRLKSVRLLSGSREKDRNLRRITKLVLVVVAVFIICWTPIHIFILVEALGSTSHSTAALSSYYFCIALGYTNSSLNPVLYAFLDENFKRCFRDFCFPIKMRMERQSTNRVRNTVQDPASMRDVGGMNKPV

[9] = molecular target: Mu-type opioid receptor (Mus musculus) (UniProt P42866); assay: Antagonism of antinociceptive effect of morphine against Opioid receptor mu 1 in male ICR mice at a sc dose of 16 umol/kg; format: functional, organism-based; summary of the method: as §3
Chain of Mu-type opioid receptor (Mus musculus) (P42866 whole entry): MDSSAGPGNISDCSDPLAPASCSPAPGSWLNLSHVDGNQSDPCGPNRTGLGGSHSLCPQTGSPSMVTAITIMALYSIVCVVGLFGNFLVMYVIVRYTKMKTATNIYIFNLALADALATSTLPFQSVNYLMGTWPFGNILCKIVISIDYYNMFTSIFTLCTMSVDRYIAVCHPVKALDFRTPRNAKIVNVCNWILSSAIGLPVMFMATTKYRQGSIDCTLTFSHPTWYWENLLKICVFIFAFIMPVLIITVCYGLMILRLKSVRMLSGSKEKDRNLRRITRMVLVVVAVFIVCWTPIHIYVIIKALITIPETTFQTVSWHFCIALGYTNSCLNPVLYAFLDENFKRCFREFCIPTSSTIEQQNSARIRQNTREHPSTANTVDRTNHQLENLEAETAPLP

[10] = molecular target: Delta-type opioid receptor (Mus musculus) (UniProt P32300); assay: Antagonism of antinociceptive effect of DPDPE against delta 1 opioid receptor in male ICR mice at a sc dose of 5 umol/kg; format: functional, organism-based; summary of the method: as §3
[11] = molecular target: Delta-type opioid receptor (Mus musculus) (UniProt P32300); assay: Antagonism of antinociceptive effect of DSLET against delta 2 opioid receptor in male ICR mice at a sc dose of 5 umol/kg; format: functional, organism-based; summary of the method: as §3
[12] = molecular target: Kappa-type opioid receptor (Mus musculus) (UniProt P33534); assay: Antagonism of antinociceptive effect of U-50,488 against Opioid receptor kappa 1 in male ICR mice at a sc dose of 5 umol/kg; format: functional, organism-based; summary of the method: as §3
[13] = molecular target: Mu-type opioid receptor (Mus musculus) (UniProt P42866); assay: Antagonism of antinociceptive effect of morphine against Opioid receptor mu 1 in male ICR mice at a sc dose of 5 umol/kg; format: functional, organism-based; summary of the method: as §3
[14] = molecular target: Kappa-type opioid receptor (Mus musculus) (UniProt P33534); assay: Antagonism of antinociceptive effect of U-50,488 against kOpioid receptor kappa 1 in male ICR mice at a sc dose of 16 umol/kg; format: functional, organism-based; summary of the method: as §3
[15] = molecular target: Mu-type opioid receptor (Mus musculus) (UniProt P42866); assay: Antagonism of antinociceptive effect of morphine against Opioid receptor mu 1 in male ICR mice at a sc dose of 5 umol/kg.; format: functional, organism-based; summary of the method: as §3
[16] = molecular target: Kappa-type opioid receptor (Mus musculus) (UniProt P33534); assay: Antagonism of antinociceptive effect of U-50,488 against kOpioid receptor kappa 1 in male ICR mice at a sc dose of 5 umol/kg; format: functional, organism-based; summary of the method: as §3

Chain of Kappa-type opioid receptor (Cavia porcellus) (P41144 whole entry): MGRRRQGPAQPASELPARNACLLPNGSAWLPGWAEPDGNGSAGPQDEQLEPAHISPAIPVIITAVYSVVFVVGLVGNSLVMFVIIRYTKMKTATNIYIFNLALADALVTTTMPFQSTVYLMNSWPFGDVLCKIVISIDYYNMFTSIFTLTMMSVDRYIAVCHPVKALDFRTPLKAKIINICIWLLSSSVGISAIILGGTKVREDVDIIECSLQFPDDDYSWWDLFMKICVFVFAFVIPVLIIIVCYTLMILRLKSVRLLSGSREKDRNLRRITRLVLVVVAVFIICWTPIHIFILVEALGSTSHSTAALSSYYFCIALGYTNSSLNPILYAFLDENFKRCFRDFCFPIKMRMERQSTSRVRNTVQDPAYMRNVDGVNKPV

SMILES	IC50 ratio [1]	IC50 ratio [2]	IC50 ratio [3]	Selectivity ratio [4]	Selectivity ratio [5]	ED50 ratio [6]	ED50 ratio [7]	ED50 ratio [8]	ED50 ratio [9]	ED50 ratio [10]	ED50 ratio [11]	ED50 ratio [12]	ED50 ratio [13]	ED50 ratio [14]	ED50 ratio [15]	ED50 ratio [16]
O=C1/C(=C\c2ccc(F)cc2)C[C@@]2(O)C3Cc4ccc(O)c5c4C2(CCN3CC2CC2)[C@H]1O5 (stereo not given in full)	1.86	2.01	2.23	1.1	0.9	–	–	–	–	–	–	–	–	–	–	–
O=C1/C(=C\c2ccc(-c3cccc4ccccc34)cc2)C[C@@]2(O)C3Cc4ccc(O)c5c4C2(CCN3CC2CC2)[C@H]1O5 (stereo not given in full)	1.85	12.7	1.23	6.9	10.3	–	–	–	–	–	–	–	–	–	–	–
O=C1/C(=C\c2ccccc2F)C[C@@]2(O)C3Cc4ccc(O)c5c4C2(CCN3CC2CC2)[C@H]1O5 (stereo not given in full)	1.65	17	3.86	10.3	4.4	–	–	–	–	–	–	–	–	–	–	–
O=C1/C(=C\c2ccccc2)C[C@@]2(O)[C@H]3Cc4ccc(O)c5c4[C@@]2(CCN3CC2CC2)[C@H]1O5	2	35	13.1	17.5	2.7	16.8	9.6	1.8	5.7	–	–	–	–	–	–	–
COc1ccc(/C=C2/C[C@@]3(O)C4Cc5ccc(O)c6c5C3(CCN4CC3CC3)[C@@H](O6)C2=O)cc1 (stereo not given in full)	0.92	5.52	3.75	5.5	1.5	–	–	–	–	–	–	–	–	–	–	–
COc1cccc(/C=C2/C[C@@]3(O)C4Cc5ccc(O)c6c5C3(CCN4CC3CC3)[C@@H](O6)C2=O)c1 (stereo not given in full)	0.95	18	6.44	18	2.8	–	–	–	–	–	–	–	–	–	–	–
O=C1/C(=C\c2cccc([N+](=O)[O-])c2)C[C@@]2(O)C3Cc4ccc(O)c5c4C2(CCN3CC2CC2)[C@H]1O5 (stereo not given in full)	0.5	5.18	1.15	5.2	5.2	–	–	–	–	–	–	–	–	–	–	–
O=C1/C(=C\c2ccccc2Cl)C[C@@]2(O)C3Cc4ccc(O)c5c4C2(CCN3CC2CC2)[C@H]1O5 (stereo not given in full)	0.85	130	1.34	130	130	11.4	7.2	0.9	7.1	3.7	0.87	0.73	0.53	–	–	–
O=C1/C(=C\c2cccc(F)c2)C[C@@]2(O)C3Cc4ccc(O)c5c4C2(CCN3CC2CC2)[C@H]1O5 (stereo not given in full)	1.26	16.3	7.83	12.9	2.1	–	–	–	–	–	–	–	–	–	–	–
O=C1/C(=C\c2ccc(-c3ccc4ccccc4c3)cc2)C[C@@]2(O)C3Cc4ccc(O)c5c4C2(CCN3CC2CC2)[C@H]1O5 (stereo not given in full)	1.07	11.6	3.32	11.6	3.5	–	–	–	–	–	–	–	–	–	–	–
Cc1ccc(/C=C2/C[C@@]3(O)C4Cc5ccc(O)c6c5C3(CCN4CC3CC3)[C@@H](O6)C2=O)cc1 (stereo not given in full)	2.45	22.3	7.05	9.1	3.2	–	–	–	–	–	–	–	–	–	–	–
COc1ccccc1/C=C1/C[C@@]2(O)C3Cc4ccc(O)c5c4C2(CCN3CC2CC2)[C@@H](O5)C1=O (stereo not given in full)	1.05	120	8.49	120	14.1	11.1	6.8	–	5.8	2	0.8	–	–	0.84	1.03	0.47
COC(=O)c1ccc(/C=C2/C[C@@]3(O)C4Cc5ccc(O)c6c5C3(CCN4CC3CC3)[C@@H](O6)C2=O)cc1 (stereo not given in full)	0.62	14.6	3.81	14.6	3.8	–	–	–	–	–	–	–	–	–	–	–
O=C1/C(=C\c2ccc([N+](=O)[O-])cc2)C[C@@]2(O)C3Cc4ccc(O)c5c4C2(CCN3CC2CC2)[C@H]1O5 (stereo not given in full)	1.07	1.9	4.42	1.9	0.4	–	–	–	–	–	–	–	–	–	–	–
